This passage reports IC50 results from ChEMBL document CHEMBL1150225, “Cytotoxic cholestane glycosides from the bulbs of Ornithogalum saundersiae” (J Nat Prod, 2001).

The assay deals with HL-60. Nature of the assay: Cytotoxicity against human HL60 cells after 72 hrs by MTT assay. It is filed as functional, cell-based. The conditions noted are these: HL-60, 72 h. Summed up:
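HL-60 leukemia cells kept in RPMI 1640 with 10% fetal bovine serum, L-glutamine, 100 units/mL penicillin and 100 μg/mL streptomycin. Cells at 3 × 10^4 cells/mL exposed continuously to compound for 72 h. Growth read by MTT reduction. IC50 (50% inhibition) calculated from each compound's dose–response curve.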
(Tetrazolium assays rely on reduction of a dye to a coloured formazan, in cell work by metabolically active cells.)
One may read the IC50 as the concentration that gives 50% inhibition. Read a high IC50 as lower potency. Regarding `COc1ccc(C(=O)O[C@H]2[C@H](O[C@@H]3[C@@H](OC(C)=O)[C@H](O[C@H]4C[C@H]5[C@@H]6CC=C7C[C@@H](O)CC[C@]7(C)[C@H]6CC[C@]5(C)[C@@]4(O)[C@H](C)C(=O)CCC(C)C)OC[C@@H]3O)OC[C@@H](O[C@@H]3O[C@H](CO)[C@@H](O)[C@H](O)[C@H]3O)[C@@H]2O)cc1OC`, inhibition was half-maximal at 16 nM (IC50).

`CC(C)CCC(O)[C@@H](C)[C@@]1(O)[C@@H](O[C@@H]2OC[C@H](O)[C@H](O[C@@H]3OC[C@@H](O)[C@H](O)[C@H]3O)[C@H]2O)C[C@H]2[C@@H]3CC=C4C[C@@H](O)CC[C@]4(C)[C@H]3CC[C@@]21C` (stereo partly drawn) registered an IC50 of 8300 nM.

Turning to `CC(C)CCC(=O)[C@@H](C)[C@@]1(O)[C@@H](O[C@@H]2OC[C@H](O)[C@H](O[C@@H]3OC[C@@H](O[C@@H]4O[C@H](CO)[C@@H](O)[C@H](O)[C@H]4O)[C@H](O)[C@H]3O)[C@H]2O)C[C@H]2[C@@H]3CC=C4C[C@@H](O)CC[C@]4(C)[C@H]3CC[C@@]21C`, the IC50 is over 10000 nM.

Compound `COc1cc(C(=O)O[C@H]2[C@H](O[C@@H]3[C@@H](OC(C)=O)[C@H](O[C@H]4C[C@H]5[C@@H]6CC=C7C[C@@H](O)CC[C@]7(C)[C@H]6CC[C@]5(C)[C@@]4(O)[C@H](C)C(=O)CCC(C)C)OC[C@@H]3O)OC[C@@H](O[C@@H]3O[C@H](CO)[C@@H](O)[C@H](O)[C@H]3O)[C@@H]2O)cc(OC)c1OC` registered a concentration for half-maximal inhibition (IC50) of 14 nM.

In turn, `CC(C)CCC(=O)[C@@H](C)[C@@]1(O)[C@@H](O[C@@H]2OC[C@H](O)[C@H](O[C@@H]3OC[C@@H](O)[C@H](O)[C@H]3O)[C@H]2O)C[C@H]2[C@@H]3CC=C4C[C@@H](O)CC[C@]4(C)[C@H]3CC[C@@]21C` displayed an IC50 of 190 nM.

`COc1cccc2c1C(=O)c1c(O)c3c(c(O)c1C2=O)C[C@@](O)(C(=O)CO)C[C@@H]3O[C@H]1C[C@H](N)[C@H](O)[C@H](C)O1` [DOXORUBICIN] registered an IC50 of 7.2 nM.

The compound `COc1cc([C@@H]2c3cc4c(cc3[C@@H](O[C@@H]3O[C@@H]5CO[C@@H](C)O[C@H]5[C@H](O)[C@H]3O)[C@H]3COC(=O)[C@H]23)OCO4)cc(OC)c1O` [ETOPOSIDE] had an IC50 of 25 nM.

`CN(Cc1cnc2nc(N)nc(N)c2n1)c1ccc(C(=O)N[C@@H](CCC(=O)O)C(=O)O)cc1` [METHOTREXATE] yielded an IC50 of 12 nM.
